ChEMBL document CHEMBL1121680, “2,4-Diamino-5-benzylpyrimidines and analogues as antibacterial agents. 5. 3',5'-Dimethoxy-4'-substituted-benzyl analogues of trimethoprim” (J Med Chem, 1981)
Blank lines part the entries; values can stand above or below the molecule they belong to.

Tests used:
Dihydrofolate reductase [1] = target: T1, Dihydrofolate reductase (Rattus norvegicus, UniProt Q920D2); assay: Compound was tested for inhibitory activity against Dihydrofolate Reductase(DHFR) of rat liver; conditions: read-out: I50
T1 sequence (Q920D2 whole entry): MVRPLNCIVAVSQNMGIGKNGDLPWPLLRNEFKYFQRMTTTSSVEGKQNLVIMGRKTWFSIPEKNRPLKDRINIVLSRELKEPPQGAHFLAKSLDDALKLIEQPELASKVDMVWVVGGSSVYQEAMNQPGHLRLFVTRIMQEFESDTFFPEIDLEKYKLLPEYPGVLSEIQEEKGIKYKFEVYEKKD

Escherichia coli [2] = assay: Antimicrobial activity against Escherichia coli CN348 in mice in experiment 1; format: functional, Mus musculus
Escherichia coli [3] = assay: Antimicrobial activity against Escherichia coli CN348 in mice in experiment 2; format: functional, Mus musculus
Escherichia coli [4] = assay: Antimicrobial activity against Escherichia coli CN348 in mice in experiment 3; format: functional, Mus musculus
Klebsiella pneumoniae [5] = assay: Antimicrobial activity against Klebsiella pneumoniae CN3632 in mice in experiment 1; format: functional, Mus musculus
Klebsiella pneumoniae [6] = assay: Antimicrobial activity against Klebsiella pneumoniae CN3632 in mice in experiment 2; format: functional, Mus musculus
Klebsiella pneumoniae [7] = assay: Antimicrobial activity against Klebsiella pneumoniae CN3632 in mice in experiment 3; format: functional, Mus musculus
Mus musculus [8] = assay: Concentration of compound in serum of mouse 10 min after oral administration of 10 mg dose; format: functional, organism-based
Method in brief: (§1)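 Single po dose (10 or 2 mg per mouse) to groups of three mice (18–20 g); ~0.2 mL blood drawn from supraorbital plexus at 10–360 min and pooled; serum drug level assayed microbiologically with Bacillus pumilus as test organism. Half-life calculated from curve slopes once compound apparently evenly distributed.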

Mus musculus [9] = assay: Concentration of compound in serum of mouse 10 min after oral administration of 2 mg dose; format: functional, organism-based; method in brief: as §1
Mus musculus [10] = assay: Concentration of compound in serum of mouse 180 min after oral administration of 10 mg dose; format: functional, organism-based; method in brief: as §1
Mus musculus [11] = assay: Concentration of compound in serum of mouse 180 min after oral administration of 2 mg dose; format: functional, organism-based; method in brief: as §1
Mus musculus [12] = assay: Concentration of compound in serum of mouse 30 min after oral administration of 10 mg dose; format: functional, organism-based; method in brief: as §1
Mus musculus [13] = assay: Concentration of compound in serum of mouse 360 min after oral administration of 10 mg dose; format: functional, organism-based; method in brief: as §1
Mus musculus [14] = assay: Concentration of compound in serum of mouse 360 min after oral administration of 2 mg dose; format: functional, organism-based; method in brief: as §1
Mus musculus [15] = assay: Concentration of compound in serum of mouse 90 min after oral administration of 10 mg dose; format: functional, organism-based; method in brief: as §1
Mus musculus [16] = assay: Concentration of compound in serum of mouse 90 min after oral administration of 2 mg dose; format: functional, organism-based; method in brief: as §1
Mus musculus [17] = assay: Half-life in serum of mice after oral administration of 2 mg dose; format: functional, organism-based; method in brief: as §1
Proteus vulgaris [18] = assay: Antimicrobial activity against Proteus vulgaris CN329 in mice in experiment 1; format: functional, Mus musculus
Proteus vulgaris [19] = assay: Antimicrobial activity against Proteus vulgaris CN329 in mice in experiment 2; format: functional, Mus musculus
Staphylococcus aureus [20] = assay: Antimicrobial activity against Staphylococcus aureus CN491 in mice in experiment 1; format: functional, Mus musculus
Staphylococcus aureus [21] = assay: Antimicrobial activity against Staphylococcus aureus CN491 in mice in experiment 2; format: functional, Mus musculus
Staphylococcus aureus [22] = assay: Antimicrobial activity against Staphylococcus aureus CN491 in mice in experiment 3; format: functional, Mus musculus
Streptococcus pyogenes [23] = assay: Antimicrobial activity against streptococcus pyogenes CN10 in mice in experiment 1; format: functional, Mus musculus
Streptococcus pyogenes [24] = assay: Antimicrobial activity against streptococcus pyogenes CN10 in mice in experiment 2; format: functional, Mus musculus
Mus musculus [25] = assay: Half-life in serum of mice after oral administration of 10 mg dose; format: functional, organism-based; method in brief: as §1
Streptococcus pyogenes [26] = assay: Antimicrobial activity against streptococcus pyogenes CN10 in mice in experiment 3; format: functional, Mus musculus
[27] = target: T2, Dihydrofolate reductase (Rattus norvegicus) (UniProt Q920D2); assay: Compound was tested for inhibitory activity against Dihydrofolate reductase of rat liver at 2000 M
T2 sequence (whole entry): T1 sequence (Q920D2 whole entry)

Oryctolagus cuniculus = assay: Peak serum concentration reached within 1 hr of administration of 5 mg/kg oral dose; format: functional, organism-based; set-up: dose 5 mg/kg
Mus musculus [28] = organism: Mus musculus; conditions: Serum
Mus musculus [29] = organism: Mus musculus; conditions: Serum; remark: listed apart in the source
Dihydrofolate reductase [30] = target: T1, Dihydrofolate reductase; assay: Inhibition of rat liver Dihydrofolate reductase.; conditions: read-out: I50
[31] = target: T2, Dihydrofolate reductase (Rattus norvegicus); assay: PCompound was tested for inhibitory activity against Dihydrofolate reductase of rat liver at 40000 M
[32] = target: T2, Dihydrofolate reductase (Rattus norvegicus); assay: Compound was tested for inhibitory activity against Dihydrofolate reductase of rat liver at 40000 M
[33] = target: T2, Dihydrofolate reductase (Rattus norvegicus); assay: Compound was tested for inhibitory activity against Dihydrofolate reductase of rat liver at 1000 µM; conditions: 1000 M
[34] = target: T2, Dihydrofolate reductase (Rattus norvegicus); assay: Compound was tested for inhibitory activity against Dihydrofolate reductase of rat liver at 29000 M
[35] = target: T2, Dihydrofolate reductase (Rattus norvegicus); assay: Compound was tested for inhibitory activity against Dihydrofolate reductase of rat liver at 22400 M

inhibition [27]: 23%
SMILES: COc1cc(Cc2cnc(N)nc2N)cc(OC)c1OCc1ccc([N+](=O)[O-])cc1

IC50 (Dihydrofolate reductase [30]): 47 µM
SMILES: COc1cc(Cc2cnc(N)nc2N)cc(OC)c1OCc1ccccc1

IC50 (Dihydrofolate reductase [30]): 600 µM
SMILES: COc1cc(Cc2cnc(N)nc2N)cc(OC)c1OCCCl

inhibition [31]: 16%
SMILES: COCCOc1c(OC)cc(Cc2cnc(N)nc2N)cc1OC
Concentration (Oryctolagus cuniculus): 2 µg/mL

IC50 (Dihydrofolate reductase [30]): 69 µM
SMILES: COc1cc(Cc2cnc(N)nc2N)cc(OC)c1OCCCN1C(=O)c2ccccc2C1=O

inhibition [33]: 8%
SMILES: COc1cc(Cc2cnc(N)nc2N)cc(OC)c1Oc1ccc(N)cc1

IC50 (Dihydrofolate reductase [30]): 296 µM
SMILES: COc1cc(Cc2cnc(N)nc2N)cc(OC)c1OCCCCCC(=O)O

IC50 (Dihydrofolate reductase [30]): 560 µM
SMILES: COc1cc(Cc2cnc(N)nc2N)cc(OC)c1OCCCCCCN

inhibition [32]: 20%
SMILES: COc1cc(Cc2cnc(N)nc2N)cc(OC)c1OCCCN1CCCCC1

Further lines, the molecule ahead of its results:

SMILES: C=CCOc1c(OC)cc(Cc2cnc(N)nc2N)cc1OC
IC50 (Dihydrofolate reductase [1]): 480 µM
ED50 (Escherichia coli [2]): 7.5 mg mouse-1
ED50 (Escherichia coli [3]): 11 mg mouse-1
ED50 (Escherichia coli [4]): >10 mg mouse-1
ED50 (Klebsiella pneumoniae [5]): 4.6 mg mouse-1
ED50 (Klebsiella pneumoniae [6]): 10 mg mouse-1
ED50 (Klebsiella pneumoniae [7]): >10 mg mouse-1
Concentration (Mus musculus [8]): 84 µg/mL
Concentration (Mus musculus [9]): 18 µg/mL
Concentration (Mus musculus [10]): 27 µg/mL
Concentration (Mus musculus [11]): 0.26 µg/mL
Concentration (Mus musculus [12]): 59 µg/mL
Concentration (Mus musculus [13]): 2.8 µg/mL
Concentration (Mus musculus [14]): < 0.1 µg/mL
Concentration (Mus musculus [15]): 51 µg/mL
Concentration (Mus musculus [16]): 1 µg/mL
T1/2 (Mus musculus [17]): 21 min
ED50 (Proteus vulgaris [18]): 10 mg mouse-1
ED50 (Proteus vulgaris [19]): >10 mg mouse-1
ED50 (Staphylococcus aureus [20]): 2.5 mg mouse-1
ED50 (Staphylococcus aureus [21]): >10 mg mouse-1
ED50 (Staphylococcus aureus [22]): 8.1 mg mouse-1
ED50 (Streptococcus pyogenes [23]): 12 mg mouse-1
ED50 (Streptococcus pyogenes [24]): 4.3 mg mouse-1
T1/2 (Mus musculus [25]): 66 min
ED50 (Streptococcus pyogenes [26]): 5.1 mg mouse-1

SMILES: COc1cc(Cc2cnc(N)nc2N)cc(OC)c1OC
Concentration (Oryctolagus cuniculus): 2 µg/mL
T1/2 (Mus musculus [28]): 45.6 min
T1/2 (Mus musculus [29]): 162 min

SMILES: CCOC(=O)COc1c(OC)cc(Cc2cnc(N)nc2N)cc1OC
inhibition [32]: 12%

SMILES: COc1cc(COc2c(OC)cc(Cc3cnc(N)nc3N)cc2OC)cc(OC)c1OC
IC50 (Dihydrofolate reductase [30]): 15 µM

SMILES: COc1cc(Cc2cnc(N)nc2N)cc(OC)c1Oc1ccc([N+](=O)[O-])cc1
IC50 (Dihydrofolate reductase [30]): 50 µM

SMILES: COc1cc(Cc2cnc(N)nc2N)cc(OC)c1OCCN1CCOCC1
IC50 (Dihydrofolate reductase [30]): > 440 µM

SMILES: COc1cc(Cc2cnc(N)nc2N)cc(OC)c1Oc1ccc(NC(=O)CBr)cc1
inhibition [34]: 37%

SMILES: COc1cc(Cc2cnc(N)nc2N)cc(OC)c1C
IC50 (Dihydrofolate reductase [30]): 120 µM

SMILES: COc1cc(Cc2cnc(N)nc2N)cc(OC)c1OCC(=O)O
inhibition [35]: 20%
